# Experimental data published in ChEMBL document CHEMBL1811814, “Synthesis and evaluation of indole, pyrazole, chromone and pyrimidine based conjugates for tumor growth inhibitory activities--development of highly efficacious cytotoxic agents” (Eur J Med Chem, 2010).
# Assays:
# Format in all cases: functional
# EKVX [1] = assay: Growth inhibition of human EKVX cells
# UACC-257 = assay: Growth inhibition of human UACC257 cells assessed tumor cell growth at 10^-5 M; design: scale not given: the % may be the effect or the level left
# Summary of the method: (§1)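 Single-dose screen at 10^-5 M across the 60 human tumor cell line panel, run to NCI standards. The value is the percent growth of each cell line in the presence of compound. Compounds active at this dose moved on to five-concentration testing (10^-4 to 10^-8 M).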
# HOP-92 = assay: Growth inhibition of human HOP92 cells assessed tumor cell growth at 10^-5 M; design: scale not given: the % may be the effect or the level left
# Summary of the method: (§2)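 NCI 60-human-tumor-cell-line panel screen. Each compound was tested at a single concentration of 10^-5 M, and percent growth of tumor cells was recorded for each cell line. Growth inhibition was expressed from these percent-growth values.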
# Malme-3M [2] = assay: Growth inhibition of human MALME-3M cells
# SN12C [3] = assay: Growth inhibition of human SN12C cells
# HCT-15 = assay: Growth inhibition of human HCT15 cells assessed tumor cell growth at 10^-5 M; design: scale not given: the % may be the effect or the level left; summary of the method: as §2
# MDA-MB-468 [4] = assay: Growth inhibition of human MDA-MB-468 cells
# UO-31 [5] = assay: Growth inhibition of human UO31 cells
# MDA-MB-435 = assay: Growth inhibition of human MDA-MB-435 cells
# UO-31 [6] = assay: Growth inhibition of human UO31 cells assessed tumor cell growth at 10^-5 M; design: scale not given: the % may be the effect or the level left; summary of the method: as §1
# Malme-3M [7] = assay: Growth inhibition of human MALME-3M cells assessed tumor cell growth at 10^-5 M; design: scale not given: the % may be the effect or the level left; summary of the method: as §2
# T47D = assay: Growth inhibition of human T47D cells assessed tumor cell growth at 10^-5 M; design: scale not given: the % may be the effect or the level left; summary of the method: as §1
# SNB-19 = assay: Growth inhibition of human SNB19 cells
# NCI-H460 [8] = assay: Growth inhibition of human NCI-H460 cells
# MDA-MB-468 [9] = assay: Growth inhibition of human MDA-MB-468 cells assessed tumor cell growth at 10^-5 M; design: scale not given: the % may be the effect or the level left; summary of the method: as §2
# SK-MEL-5 = assay: Growth inhibition of human SK-MEL-5 cells assessed tumor cell growth at 10^-5 M; design: scale not given: the % may be the effect or the level left; summary of the method: as §2
# RXF 393 = assay: Growth inhibition of human RXF393 cells assessed tumor cell growth at 10^-5 M; design: scale not given: the % may be the effect or the level left; summary of the method: as §2
# OVCAR-8 = assay: Growth inhibition of human OVCAR8 cells
# KM12 [10] = assay: Growth inhibition of human KM12 cells assessed tumor cell growth at 10^-5 M; design: scale not given: the % may be the effect or the level left; summary of the method: as §2
# CAKI-1 [11] = assay: Growth inhibition of human Caki1 cells assessed tumor cell growth at 10^-5 M; design: scale not given: the % may be the effect or the level left; summary of the method: as §2
# NCI/ADR-RES = assay: Growth inhibition of human NCI/ADR-RES cells
# KM12 [12] = assay: Growth inhibition of human KM12 cells
# SN12C [13] = assay: Growth inhibition of human SN12C cells assessed tumor cell growth at 10^-5 M; design: scale not given: the % may be the effect or the level left; summary of the method: as §2
# A498 = assay: Growth inhibition of human A498 cells
# DU-145 [14] = assay: Growth inhibition of human DU145 cells
# PC-3 [15] = assay: Growth inhibition of human PC3 cells
# SF-295 [16] = assay: Growth inhibition of human SF295 cells
# SK-OV-3 = assay: Growth inhibition of human SKOV3 cells assessed tumor cell growth at 10^-5 M; design: scale not given: the % may be the effect or the level left; summary of the method: as §2
# U-251 [17] = assay: Growth inhibition of human U251 cells
# HCC 2998 = assay: Growth inhibition of human HCC2998 cells
# PC-3 [18] = assay: Growth inhibition of human PC3 cells assessed tumor cell growth at 10^-5 M; design: scale not given: the % may be the effect or the level left; summary of the method: as §2
# NCI-H460 [19] = assay: Growth inhibition of human NCI-H460 cells assessed tumor cell growth at 10^-5 M; design: scale not given: the % may be the effect or the level left; summary of the method: as §2
# HL-60(TB) = assay: Growth inhibition of human HL-60(TB) cells
# EKVX [20] = assay: Growth inhibition of human EKVX cells assessed tumor cell growth at 10^-5 M; design: scale not given: the % may be the effect or the level left; summary of the method: as §2
# NCI-H522 = assay: Growth inhibition of human NCI-H522 cells
# U-251 [21] = assay: Growth inhibition of human U251 cells assessed tumor cell growth at 10^-5 M; design: scale not given: the % may be the effect or the level left; summary of the method: as §1
# COLO 205 = assay: Growth inhibition of human COLO205 cells
# A549 = assay: Growth inhibition of human A549 cells assessed tumor cell growth at 10^-5 M; design: scale not given: the % may be the effect or the level left; summary of the method: as §2
# M14 = assay: Growth inhibition of human M14 cells
# MDA-MB-231 = assay: Growth inhibition of human MDA-MB-231 cells
# MOLT-4 = assay: Growth inhibition of human MOLT4 cells assessed tumor cell growth at 10^-5 M; design: scale not given: the % may be the effect or the level left; summary of the method: as §2
# CAKI-1 [22] = assay: Growth inhibition of human Caki1 cells
# LOX IMVI = assay: Growth inhibition of human LOXIMVI cells
# SF-295 [23] = assay: Growth inhibition of human SF295 cells assessed tumor cell growth at 10^-5 M; design: scale not given: the % may be the effect or the level left; summary of the method: as §2
# [24] = Growth inhibition of human RPMI8266 cells
# HCT-116 [25] = assay: Growth inhibition of human HCT116 cells assessed tumor cell growth at 10^-5 M; design: scale not given: the % may be the effect or the level left; summary of the method: as §2
# SW-620 = assay: Growth inhibition of human SW620 cells
# K562 = assay: Growth inhibition of human K562 cells
# TK-10 = assay: Growth inhibition of human TK10 cells
# DU-145 [26] = assay: Growth inhibition of human DU145 cells assessed tumor cell growth at 10^-5 M; design: scale not given: the % may be the effect or the level left; summary of the method: as §2
# SR = assay: Growth inhibition of human SR cells assessed tumor cell growth at 10^-5 M; design: scale not given: the % may be the effect or the level left; summary of the method: as §1
# OVCAR-3 = assay: Growth inhibition of human OVCAR3 cells assessed tumor cell growth at 10^-5 M; design: scale not given: the % may be the effect or the level left; summary of the method: as §2
# HOP-62 = assay: Growth inhibition of human HOP62 cells assessed tumor cell growth at 10^-5 M; design: scale not given: the % may be the effect or the level left; summary of the method: as §2
# MCF7 = assay: Growth inhibition of human MCF7 cells assessed tumor cell growth at 10^-5 M; design: scale not given: the % may be the effect or the level left; summary of the method: as §2
# ACHN = assay: Growth inhibition of human ACHN cells assessed tumor cell growth at 10^-5 M; design: scale not given: the % may be the effect or the level left; summary of the method: as §2
# HCT-116 [27] = assay: Growth inhibition of human HCT116 cells
# [28] = read-out: LC50 (the source's name)
compound,measurement,setting,value
CC1=NN(c2cccc(Cl)c2)C(=O)/C1=C\C=C\c1ccccc1,GI50,EKVX [1],3 µM
same,CC50,EKVX [1]; [28],> 100 µM
same,Activity,UACC-257,63.3%
same,Activity,HOP-92,101.34%
same,GI50,Malme-3M [2],2.7 µM
same,CC50,Malme-3M [2]; [28],> 100 µM
same,GI50,SN12C [3],2.4 µM
same,CC50,SN12C [3]; [28],> 100 µM
same,Activity,HCT-15,5%
same,GI50,MDA-MB-468 [4],1.6 µM
same,CC50,MDA-MB-468 [4]; [28],39.8 µM
same,GI50,UO-31 [5],1.6 µM
same,CC50,UO-31 [5]; [28],7.5 µM
same,GI50,MDA-MB-435,2.5 µM
same,CC50,MDA-MB-435; [28],> 100 µM
same,Activity,UO-31 [6],69.7%
same,Activity,Malme-3M [7],115.91%
same,Activity,T47D,41.86%
same,GI50,SNB-19,5.6 µM
same,CC50,SNB-19; [28],> 100 µM
same,GI50,NCI-H460 [8],1.6 µM
same,CC50,NCI-H460 [8]; [28],6.4 µM
same,Activity,MDA-MB-468 [9],9.96%
same,Activity,SK-MEL-5,5.05%
same,Activity,RXF 393,-87.73%
same,GI50,OVCAR-8,2.6 µM
same,CC50,OVCAR-8; [28],> 100 µM
same,Activity,KM12 [10],16.12%
same,Activity,CAKI-1 [11],52.22%
same,GI50,NCI/ADR-RES,3.3 µM
same,CC50,NCI/ADR-RES; [28],> 100 µM
same,GI50,KM12 [12],1.6 µM
same,CC50,KM12 [12]; [28],5.8 µM
same,Activity,SN12C [13],0.41%
same,GI50,A498,17.7 µM
same,CC50,A498; [28],> 100 µM
same,GI50,DU-145 [14],2.8 µM
same,CC50,DU-145 [14]; [28],53.7 µM
same,GI50,PC-3 [15],2.9 µM
same,CC50,PC-3 [15]; [28],> 100 µM
same,GI50,SF-295 [16],3.1 µM
same,CC50,SF-295 [16]; [28],> 100 µM
same,Activity,SK-OV-3,48.42%
same,GI50,U-251 [17],1.7 µM
same,CC50,U-251 [17]; [28],23.9 µM
same,GI50,HCC 2998,1.9 µM
same,CC50,HCC 2998; [28],6.3 µM
same,Activity,PC-3 [18],45.45%
same,Activity,NCI-H460 [19],100.76%
same,GI50,HL-60(TB),3.1 µM
same,CC50,HL-60(TB); [28],> 100 µM
same,Activity,EKVX [20],87.07%
same,GI50,NCI-H522,2.6 µM
same,LC50 (concentration killing 50% of cells),NCI-H522,> 100 µM
same,Activity,U-251 [21],-57.37%
same,GI50,COLO 205,2.3 µM
same,LC50,COLO 205,> 100 µM
same,Activity,A549,94.48%
same,GI50,M14,1.6 µM
same,CC50,M14; [28],7.5 µM
same,GI50,MDA-MB-231,2.2 µM
same,CC50,MDA-MB-231; [28],> 100 µM
same,Activity,MOLT-4,28.39%
same,GI50,CAKI-1 [22],1.9 µM
same,CC50,CAKI-1 [22]; [28],> 100 µM
same,GI50,LOX IMVI,1.4 µM
same,CC50,LOX IMVI; [28],6.7 µM
same,Activity,SF-295 [23],101.1%
same,GI50,[24],2.8 µM
same,CC50,[24]; [28],> 100 µM
same,Activity,HCT-116 [25],-89.22%
same,GI50,SW-620,1.7 µM
same,CC50,SW-620; [28],6.7 µM
same,GI50,K562,2.8 µM
same,CC50,K562; [28],> 100 µM
same,GI50,TK-10,3.1 µM
same,CC50,TK-10; [28],> 100 µM
same,Activity,DU-145 [26],112.48%
same,Activity,SR,10.62%
same,Activity,OVCAR-3,103.59%
same,Activity,HOP-62,6.78%
same,Activity,MCF7,5.42%
same,Activity,ACHN,-51.29%
same,GI50,HCT-116 [27],1.5 µM
same,CC50,HCT-116 [27]; [28],6.1 µM
